Legend:
Rattus norvegicus [1] = organism: Rattus norvegicus; assay: Alpha-adrenolytic activity (pA2) on the descending thoracic branch of the rat aorta; type: functional
Method in brief: (§1)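 Rat aortic strips held at 2 g resting tension, left about 2 h to stabilize; antagonist put in the bath 30 min before agonist challenge. pA2 by Arunlakshana–Schild analysis as developed by Miesch et al.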

Canis familiaris [2] = assay: In vivo percent coronary flow in Mongrel dogs after administration at 3 mg/Kg (iv); type: functional, Canis lupus familiaris
Method in brief: (§2)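 Overnight-fasted mongrel dogs of either sex (15–25 kg), pentobarbital 25 mg/kg iv (maintenance 1 mg/kg iv) plus levopromazine 0.5 mg/kg im. Femoral-vein injections at 0.3–1 and 3 mg/kg; coronary flow increase given as percent of the period before the 3 mg/kg injection.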

Sus scrofa [3] = organism: Sus scrofa; assay: Antagonism of calcium-induced contraction of a depolarized coronary in pig; type: functional; set-up: unit not given beside the values
Method in brief: (§3)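 Helical pig coronary strips (2–2.5 cm long, 3–4 mm wide) at 0.5 g resting tension in modified Krebs-Henseleit (1.25 mmol/L CaCl2), depolarized, contracted with calcium. Antagonist added 30 min beforehand. Result as pA2 (Arunlakshana–Schild) or pD2' (Ariens–Van Rossum, for noncompetitive antagonism).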

Rattus norvegicus [4] = organism: Rattus norvegicus; assay: Alpha-adrenolytic activity on the descending thoracic branch of the rat aorta; type: functional
Method in brief: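 Isolated aorta preparation set at 2 g resting tension and stabilized about 2 h. Antagonist was added to the bath 30 min before the assay. Competitive antagonism was expressed as pA2 (Arunlakshana–Schild method). Noncompetitive antagonism was expressed as pD2' (Ariens–Van Rossum calculation).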

Canis familiaris [5] = assay: In vivo percent coronary flow in Mongrel dogs after administering 3 mg/Kg (iv) of the compound; Insoluble; type: functional, organism-based; settings: Canis lupus familiaris; method in brief: as §2
Rattus norvegicus [6] = organism: Rattus norvegicus; assay: Alpha-adrenolytic activity (pA2) on the descending thoracic branch of the rat aorta; Insoluble; type: functional, organism-based; method in brief: as §1
Sus scrofa [7] = organism: Sus scrofa; assay: Antagonism of calcium-induced contraction on the depolarized coronary of pig; Insoluble; type: functional, organism-based; method in brief: as §3

Compound	Alpha-adrenolytic activity (Rattus norvegicus [1])	Coronary flow (Canis familiaris [2])	Ca2+ antagonism (Sus scrofa [3])	Alpha-adrenolytic activity (Rattus norvegicus [4])	Coronary flow (Canis familiaris [5])	Alpha-adrenolytic activity (Rattus norvegicus [6])	Ca2+ antagonism (Sus scrofa [7])
Cl.c1ccc(C(CCNC2CCCCC2)C2CCCCC2)cc1 (stereo not given)	6.8	156	5.8	–	–	–	–
CC(Cc1ccc(O)cc1)NCC(c1ccccc1)C1CCCCC1.O=[N+]([O-])O (stereo not given)	–	105	4.8	6.35	–	–	–
C1CCC(NCCC(C2CCCCC2)C2CCCCC2)CC1.Cl	7.25	130	4.85	–	–	–	–
COc1ccc(CC(C)NCC(c2ccccc2)C2CCCCC2)cc1.O=C(O)/C=C\C(=O)O (stereo not given)	–	100.5	5.1	6	–	–	–
CC(CCc1ccccc1)NCC(c1ccccc1)C1CCCCC1.O=C(O)/C=C\C(=O)O (stereo not given)	7.6	71.5	6.1	–	–	–	–
Cc1ccc(C(CNC2CCCCC2)C2CCCCC2)cc1.O=C(O)/C=C\C(=O)O (stereo not given)	6.55	68	6	–	–	–	–
CC(C)(C)NCC(c1ccccc1)C1CCCCC1.Cl (stereo not given)	7.25	104.5	<4.5	–	–	–	–
C1CCC(C(CC2CCCCN2)C2CCCCC2)CC1 (stereo not given) [PERHEXILINE]	6.7	37.5	5.2	–	–	–	–
CN(CCC(C1CCCCC1)C1CCCCC1)C1CCCCC1.O=C(O)/C=C\C(=O)O	6.15	67	4.85	–	–	–	–
COc1ccc(CCNCC(c2ccccc2)C2CCCCC2)cc1OC.O=C(O)/C=C\C(=O)O (stereo not given)	–	73	3.6	7.25	–	–	–
COc1ccc(CCNCCC23CC4CC(CC(C4)C2)C3)cc1OC.Cl	–	133	4.8	7.35	–	–	–
COc1ccc(CCNCCC(C2CCCCC2)C2CCCCC2)cc1OC.O=C(O)/C=C\C(=O)O	–	44.5	4.1	6.3	–	–	–
CC(Cc1ccccc1)NCC(c1ccccc1)C1CCCCC1.O=C(O)/C=C\C(=O)O (stereo not given)	6.9	157	6.2	–	–	–	–
CC(CCc1ccccc1)NCCC(C1CCCCC1)C1CCCCC1 (stereo not given)	–	–	–	–	Insoluble	Insoluble	Insoluble
C1CCC(NCCC23CC4CC(CC(C4)C2)C3)CC1.O=C(O)/C=C\C(=O)O	6.75	99	4.7	–	–	–	–
C1CCC(NCCCC(C2CCCCC2)C2CCCCC2)CC1.Cl	6.05	95.5	4.6	–	–	–	–
CC(Cc1ccccc1)NCCC12CC3CC(CC(C3)C1)C2.O=C(O)/C=C\C(=O)O (stereo not given)	7.3	146	4.85	–	–	–	–
CN1CCCCC1CC(C1CCCCC1)C1CCCCC1 (stereo not given)	6.9	135	5.3	–	–	–	–
C1CCC(NC(C2CCCCC2)C2CCCCC2)CC1.Cl	6.2	194	5.45	–	–	–	–
CC(Cc1ccccc1)NCCC(C1CCCCC1)C1CCCCC1.O=C(O)/C=C\C(=O)O (stereo not given)	<5	42	5.2	–	–	–	–
O=[N+]([O-])O.c1ccc(C(CNC2CCCCC2)C2CCCCC2)cc1 (stereo not given)	7.9	62	4.6	–	–	–	–
Cl.Oc1ccc(C(CNC2CCCCC2)C2CCCCC2)cc1 (stereo not given)	–	133.5	4.5	7.1	–	–	–
C1CCC(NCCCCC(C2CCCCC2)C2CCCCC2)CC1	–	–	–	–	Insoluble	Insoluble	Insoluble
O=[N+]([O-])O.c1ccc(C(CNC2CCCC2)C2CCCCC2)cc1 (stereo not given)	5.9	38.5	6.2	–	–	–	–
CC(CCc1ccccc1)NCCC12CC3CC(CC(C3)C1)C2.O=C(O)/C=C\C(=O)O (stereo not given)	7.15	215	5.1	–	–	–	–

From ChEMBL document CHEMBL1122077, “Synthesis and cardiovascular activity of a new series of cyclohexylaralkylamine derivatives related to perhexiline” (1982)
